NPR2 activator: GC-B (human) receptor activation | 0.11% of 370,000 active | HEK293-GC-B cells, CNP EC30, cGMP TR-FRET; 0% at EC30 CNP, 100% saturating CNP | P20594 | activation, % at 10 µM;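 active = activation at 10 µM reaching about 35% in either raw or pattern-adjusted values, limit read from the data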
aDG glyco act: increases alpha dystroglycan glycosylation. Pro5-aDG cells, alpha-DG glycosylation AlphaScreen (IIH6); 0% Pro5, 100% B10-LARGE cell signal. activation, % at 10 µM. 0.22% of 360,000 active;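 active = activation of at least 8% versus controls, or a plate z-score of at least 8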;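 note: Pro5 are CHO cells carrying HIG-tagged alpha-DG that lacks glycosylation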
JMJD2C inh: inhibitors of human GASC-1 (JMJD2C) demethylase; inhibition, % at 2.35 µM; 0.069% of 330,000 active; Q9H3R0; GST-JMJD2C(1-420) H3K9me3 demethylation, DELFIA europium;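 active = more than half of a compound's replicate wells show inhibition beyond 50%, single wells judged on their own value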;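 note: signal counts dimethyl H3K9 product captured on neutravidin plate; 0% = median of DMSO wells and 100% = 0.3 times that DMSO median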
GC-A act: GC-A (human) enzyme activation | P16066 | HEK293 GC-A cells, cGMP TR-FRET, EC30 ANP; 0% at EC30 ANP, 100% saturating ANP | activation, % at 10 µM | 0.14% of 370,000 active; in the data active = activation above about 40%
Target sequence (P16066 whole entry, looked up): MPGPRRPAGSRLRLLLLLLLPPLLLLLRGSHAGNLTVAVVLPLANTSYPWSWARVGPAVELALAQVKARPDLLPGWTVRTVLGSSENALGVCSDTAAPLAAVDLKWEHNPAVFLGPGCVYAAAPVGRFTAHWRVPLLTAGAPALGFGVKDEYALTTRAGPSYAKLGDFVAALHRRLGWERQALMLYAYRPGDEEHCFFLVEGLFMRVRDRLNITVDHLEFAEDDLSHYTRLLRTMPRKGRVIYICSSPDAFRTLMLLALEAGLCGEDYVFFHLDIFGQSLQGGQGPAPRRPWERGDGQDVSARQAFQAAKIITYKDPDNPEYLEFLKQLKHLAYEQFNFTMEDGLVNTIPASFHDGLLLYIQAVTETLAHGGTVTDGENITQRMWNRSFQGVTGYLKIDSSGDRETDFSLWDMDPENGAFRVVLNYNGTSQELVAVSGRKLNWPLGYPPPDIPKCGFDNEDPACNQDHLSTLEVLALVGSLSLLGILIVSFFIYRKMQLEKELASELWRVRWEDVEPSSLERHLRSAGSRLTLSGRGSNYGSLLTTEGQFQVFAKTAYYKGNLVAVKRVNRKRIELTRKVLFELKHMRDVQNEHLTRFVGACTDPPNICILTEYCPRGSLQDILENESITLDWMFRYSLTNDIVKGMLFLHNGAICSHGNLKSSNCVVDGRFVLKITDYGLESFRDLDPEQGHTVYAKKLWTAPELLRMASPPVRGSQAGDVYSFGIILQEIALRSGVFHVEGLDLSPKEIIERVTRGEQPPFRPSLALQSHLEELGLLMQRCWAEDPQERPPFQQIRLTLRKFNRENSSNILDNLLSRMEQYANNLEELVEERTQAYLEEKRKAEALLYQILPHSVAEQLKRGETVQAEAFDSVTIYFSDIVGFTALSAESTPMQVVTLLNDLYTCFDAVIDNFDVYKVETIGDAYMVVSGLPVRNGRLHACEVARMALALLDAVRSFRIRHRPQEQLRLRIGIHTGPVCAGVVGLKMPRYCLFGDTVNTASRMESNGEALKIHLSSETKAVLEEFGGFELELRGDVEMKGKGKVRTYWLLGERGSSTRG
Lipid droplet: modulators of hepatic lipid droplet formation; AML12 mouse hepatocytes, oleate lipid droplets, BODIPY imaging; inhibition, % at 6.5 µM; 0.4% of 240,000 active; AID 1656;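 active = lipid droplet intensity inhibited by at least 50%, with more than 500 cells counted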
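Material: mouse AML12 hepatocyte cell line, fixed after treatment; Timing: compound with oleate, overnight; Technique: high-content imaging of BODIPY-stained droplets and DAPI nuclei; Probe or stimulus: oleate, 100 µM final; Dosing: compound at 6.5 µM only.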
GRIN3A LBD mod: modulates the human NR3A ligand-binding domain. NR3A LBD differential scanning fluorimetry, Tm shift; 0% = protein alone, 100% = glycine-bound protein. Tm shift relative to glycine control, % at 25 µM. 2.5% of 340,000 active. AID 1259313;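 active = melting temperature shift of at least 10% of the positive control shift, at one fixed dose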
Lipid drop inh: confirmation of inhibitors of hepatic lipid droplet formation; inhibition, % at 5.2 µM; AID 463183; shares compounds with Lipid droplet; AML12 mouse hepatocytes, BODIPY lipid droplet imaging; droplets induced with 100 µM oleic acid; 65% of 870 active;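 active = inhibition of lipid droplet metric at least 50%, with more than 300 cells in each of four replicates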;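 note: plate controls were DMSO with oleic acid for no effect and 5 µM Triacsin-C for full effect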
AML12 tox img: AML12 hepatocyte cytotoxicity (counter-screen); shares compounds with Lipid droplet; AML12 mouse hepatocytes, DAPI nuclear morphology cytotoxicity imaging; active compounds read high; cells fed 100 µM oleate overnight; 3% of 870 active; AID 463200; z-score at 5 µM; in the data active = z-score above about 6.3;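 note: compound exposure lasted overnight at 37 °C before fixation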
AML12 tox ATP: confirmation of cytotoxicity in AML12 mouse hepatocytes; shares compounds with Lipid droplet; AML12 mouse hepatocyte viability, ATP luminescence; cells loaded with 100 µM oleic acid; cytotoxicity, % at 50 µM; 530 tested, under 10 active; AID 463219;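 active = cytotoxicity above 50% in each of four replicates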;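 note: compound exposure lasted overnight at 37 °C before the ATP read; 0% = DMSO-treated cells and 100% = wells with no cells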
* = called active by the depositor; · = no result shown. Sampled rows, rich in hits. Any-hit rate of the full collection: about 3%.

SMILES | NPR2 activator | aDG glyco act | JMJD2C inh | GC-A act | Lipid droplet | GRIN3A LBD mod | Lipid drop inh | AML12 tox img | AML12 tox ATP
CCOc1cc(N2CCOCC2)c(OCC)cc1NC(=O)COC(=O)c1cccc2ccccc12 | 31 | 0 | 3 | 34 | 55* | -7 | 101* | 1.4 | ·
Cc1cc(C)n2nc(C(=O)N/N=C/c3c4ccccc4cc4ccccc34)nc2n1 | 6 | -1 | 11 | -4 | 66* | -4 | 103* | 0.3 | 38
CCOc1ccc(NC(=O)CN(C)c2ccc(S(=O)(=O)N(C(C)C)C(C)C)cn2)cc1OCC | 1 | 0 | 35 | -3 | 52* | 17* | 84* | 0.016 | 38
Cc1cc2nn(-c3ccc(Cl)cc3)nc2cc1N | 5 | 1 | -1 | 8 | 62* | 2 | 73* | 0.24 | 49
C=CCN(C(=O)c1csnn1)C(C(=O)NC1CCCCC1)c1ccccc1F (stereo unspecified) | -6 | 0 | 2 | -1 | 56* | 0 | 93* | -0.66 | 12
CN1CCCCC(NC(=O)c2ccc(Cl)cc2Cl)C1=O (stereo unspecified) | 0 | · | · | -1 | · | · | · | · | ·
Cc1c(S(=O)(=O)c2ccccn2)c(N)n(Cc2ccccc2)c1C | -1 | 0 | 5 | -2 | 61* | -1 | 8 | -0.61 | ·
COC(=O)[C@]12C[C@H](CC(=O)N3CCCC3)C(=O)N(Cc3ccc(Cl)cc3Cl)C1=C[C@H](C(C)(C)C)O[C@@H]2C | -6 | · | · | -15 | · | · | · | · | ·
COc1ccc(NC(=O)c2sccc2C)cn1 | 1 | 0 | 3 | 1 | 60* | -3 | 1 | -0.17 | ·
O=C(/C=C/Nc1ccc(S(=O)(=O)Nc2ncccn2)cc1)c1ccc(Cl)c(Cl)c1 | -1 | 0 | -13 | 17 | 15 | 3 | · | · | ·
CCOc1cc(C(N)=O)cc(Cl)c1OCC | 6 | 0 | 12 | 6 | 17 | -4 | · | · | ·
Cc1ccc(C(C(=O)NC2CCCCC2)N(C(=O)c2csnn2)C2CCCC2)o1 (stereo unspecified) | -8 | 0 | -10 | 0 | 52* | 4 | 81* | -0.24 | 13
CCOC(=O)[C@]12CCCC=C1N(CCCOC)C(=O)[C@@H]2CC(=O)NCCc1ccccc1OC | 4 | · | · | 0 | · | · | · | · | ·
O=S(=O)(c1ccccc1)N1CCn2c(nc3ccccc32)C1 | 0 | 0 | 1 | -4 | · | -5 | · | · | ·
CCc1c(C#N)c(SCCC(=O)Nc2cccc(OC)c2)nc2c1C(=O)CC(C)(C)C2 | -4 | 0 | 4 | -3 | 58* | 1 | 101* | 0.69 | 3
Cc1ccc(C2=NC3(CCCCC3)N=C2SCC(=O)Nc2ccc3c(c2)OCCO3)cc1 | 2 | 0 | 0 | 6 | 54* | -5 | 70* | -0.27 | -9
CCc1nnc(NC(=O)c2ccc(-c3cccc(C(F)(F)F)c3)o2)s1 | 0 | 0 | -9 | 0 | 9 | 0 | · | · | ·
O=C(O)CCCCCN1C(=O)/C(=C\c2cn(-c3ccccc3)nc2-c2cccs2)SC1=S | 1 | 0 | 4 | -4 | -23 | 7 | · | · | ·
CC1CC(C)CN(C(=O)CSCC(=O)Nc2nc(-c3cccs3)cs2)C1 (stereo unspecified) | -7 | 2 | -6 | 3 | 56* | -10 | 108* | -0.11 | 9
COc1cccc(NC(=O)CN(Cc2ccccc2)S(C)(=O)=O)c1 | 1 | 0 | -2 | -1 | 50* | -1 | 43 | -0.27 | ·
Cc1cccc(S(=O)(=O)N2CCC[C@H]2C(=O)N2CCC[C@@H]2C(=O)NCc2ccccc2)c1 | -7 | · | · | -1 | · | · | · | · | ·

Bioassay records deposited in PubChem BioAssay by several laboratories.
